From ChEMBL document CHEMBL3774312, “5-Substituted 3-isopropyl-7-[4-(2-pyridyl)benzyl]amino-1(2)H-pyrazolo[4,3-d]pyrimidines with anti-proliferative activity as potent and selective inhibitors of cyclin-dependent kinases” (Eur J Med Chem, 2016)
The source made the active and inactive calls. The calls are words filed in the database; no cut-off is given here.

Tests used:
[1] = biological target: Cyclin-dependent kinase 1 (Homo sapiens, UniProt P06493); assay: Inhibition of CDK1 (unknown origin)
MCF7 [2] = assay: Cell cycle arrest in BrdU pulse-labelled human MCF7 cells assessed as accumulation at late G2/M phase at 8 to 250 nM after 24 hrs by propidium iodide staining based flow cytometry; type: functional
[3] = biological target: Calcium/calmodulin-dependent protein kinase kinase 2 (Homo sapiens) (UniProt Q96RR4); assay: Inhibition of recombinant CAMKKB (unknown origin) assessed as residual activity at 1 uM relative to control
[4] = biological target: Dual specificity tyrosine-phosphorylation-regulated kinase 1A (Homo sapiens) (UniProt Q13627); assay: Inhibition of recombinant DYRK1A (unknown origin) assessed as residual activity at 1 uM relative to control
[5] = biological target: Calcium/calmodulin-dependent protein kinase type 1 (Homo sapiens) (UniProt Q14012); assay: Inhibition of recombinant CAMK1 (unknown origin) assessed as residual activity at 1 uM relative to control
Chain of Calcium/calmodulin-dependent protein kinase type 1 (Homo sapiens) (Q14012 whole entry, looked up): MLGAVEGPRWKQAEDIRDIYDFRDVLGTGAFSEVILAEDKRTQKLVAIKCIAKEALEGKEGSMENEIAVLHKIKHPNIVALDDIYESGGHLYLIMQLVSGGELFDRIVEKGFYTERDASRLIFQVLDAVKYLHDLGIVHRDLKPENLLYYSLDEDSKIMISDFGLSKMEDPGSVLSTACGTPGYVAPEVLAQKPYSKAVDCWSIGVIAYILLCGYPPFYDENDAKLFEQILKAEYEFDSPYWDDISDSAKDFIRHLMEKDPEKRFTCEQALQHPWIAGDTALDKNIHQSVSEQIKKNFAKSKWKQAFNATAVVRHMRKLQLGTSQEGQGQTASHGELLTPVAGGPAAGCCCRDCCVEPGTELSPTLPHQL

[6] = biological target: Ribosomal protein S6 kinase alpha-1 (Homo sapiens) (UniProt Q15418); assay: Inhibition of recombinant RSK1 (unknown origin) assessed as residual activity at 1 uM relative to control
[7] = biological target: Serine/threonine-protein kinase Chk2 (Homo sapiens) (UniProt O96017); assay: Inhibition of recombinant CHK2 (unknown origin) assessed as residual activity at 1 uM relative to control
K562 = assay: Cytotoxicity against human K562 cells assessed as reduction in cell viability after 72 hrs by calcein AM staining based fluorescence assay; type: functional; conditions: K562, 72 h
Outline: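 Cells were grown in DMEM with 10% FBS, penicillin and streptomycin at 37 °C in 5% CO2. Three doses were tested in triplicate for 72 h.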

[8] = Cell cycle arrest in BrdU pulse-labelled human HCT116 cells assessed as decrease in cells at S phase at 125 to 500 nM after 24 hrs by propidium iodide staining based flow cytometry; type: functional; conditions: HCT-116
HCT-116 [9] = assay: Induction of apoptosis in human HCT116 cells assessed as decrease in MCL-1 expression incubated for 24 hrs by immunoblotting analysis; type: functional, cell-based
Outline: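 HCT-116 cells were treated with different doses for 24 h and harvested into Laemmli buffer. Proteins were separated by SDS-PAGE and blotted to nitrocellulose. Membranes were probed overnight with primary antibodies (anti-PARP F-2, anti-Mcl-1 S-19, anti-p53 DO-1), then with peroxidase secondaries. Bands were detected by ECL with a CCD camera, with tubulin as loading control.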

HCT-116 [10] = assay: Induction of apoptosis in human HCT116 cells assessed as caspase7 activation using Ac-DEVD-AMC as substrate preincubated for 24 hrs followed by substrate addition measured after 3 hrs by fluorescence assay; type: functional, cell-based
G-361 = assay: Induction of apoptosis in human G361 cells assessed as caspase3 activation using Ac-DEVD-AMC as substrate at IC50 preincubated for 24 hrs followed by substrate addition measured after 3 hrs by fluorescence assay; type: functional, cell-based
[11] = biological target: Serine/threonine-protein kinase STK11 (Homo sapiens) (UniProt Q15831); assay: Inhibition of recombinant LKB1 (unknown origin) assessed as residual activity at 1 uM relative to control
[12] = biological target: Serine/threonine-protein kinase Nek6 (Homo sapiens) (UniProt Q9HC98); assay: Inhibition of recombinant NEK6 (unknown origin) assessed as residual activity at 1 uM relative to control
Chain of Serine/threonine-protein kinase Nek6 (Homo sapiens) (Q9HC98 whole entry): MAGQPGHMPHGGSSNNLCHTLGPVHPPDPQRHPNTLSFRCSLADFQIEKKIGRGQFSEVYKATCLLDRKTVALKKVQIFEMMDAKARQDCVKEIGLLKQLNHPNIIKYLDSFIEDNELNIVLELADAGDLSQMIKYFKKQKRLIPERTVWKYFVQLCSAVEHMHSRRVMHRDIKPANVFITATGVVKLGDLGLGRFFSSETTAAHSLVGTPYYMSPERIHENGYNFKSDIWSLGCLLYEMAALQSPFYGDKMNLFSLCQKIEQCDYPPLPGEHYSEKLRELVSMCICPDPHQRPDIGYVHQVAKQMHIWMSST

[13] = biological target: Proto-oncogene tyrosine-protein kinase Src (Homo sapiens) (UniProt P12931); assay: Inhibition of recombinant SRC (unknown origin) assessed as residual activity at 1 uM relative to control
[14] = biological target: Aurora kinase B (Homo sapiens) (UniProt Q96GD4); assay: Inhibition of recombinant Aurora B (unknown origin) assessed as residual activity at 1 uM relative to control
Chain of Aurora kinase B (Homo sapiens) (Q96GD4 whole entry): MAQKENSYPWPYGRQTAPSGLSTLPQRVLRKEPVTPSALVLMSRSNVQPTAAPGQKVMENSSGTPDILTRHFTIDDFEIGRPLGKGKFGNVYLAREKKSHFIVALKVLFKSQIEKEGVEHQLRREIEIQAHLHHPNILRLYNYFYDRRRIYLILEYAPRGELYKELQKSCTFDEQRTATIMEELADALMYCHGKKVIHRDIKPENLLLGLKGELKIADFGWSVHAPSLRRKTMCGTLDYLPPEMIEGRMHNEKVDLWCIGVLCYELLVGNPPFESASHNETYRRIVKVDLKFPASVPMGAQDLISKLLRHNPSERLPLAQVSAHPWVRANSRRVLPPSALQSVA

[15] = biological target: Myosin light chain kinase, smooth muscle (Homo sapiens) (UniProt Q15746); assay: Inhibition of recombinant smMLCK (unknown origin) assessed as residual activity at 1 uM relative to control
[16] = biological target: Eukaryotic elongation factor 2 kinase (Homo sapiens) (UniProt O00418); assay: Inhibition of recombinant EF2K (unknown origin) assessed as residual activity at 1 uM relative to control
[17] = biological target: Serine/threonine-protein kinase TBK1 (Homo sapiens) (UniProt Q9UHD2); assay: Inhibition of recombinant TBK1 (unknown origin) assessed as residual activity at 1 uM relative to control
Chain of Serine/threonine-protein kinase TBK1 (Homo sapiens) (Q9UHD2 whole entry): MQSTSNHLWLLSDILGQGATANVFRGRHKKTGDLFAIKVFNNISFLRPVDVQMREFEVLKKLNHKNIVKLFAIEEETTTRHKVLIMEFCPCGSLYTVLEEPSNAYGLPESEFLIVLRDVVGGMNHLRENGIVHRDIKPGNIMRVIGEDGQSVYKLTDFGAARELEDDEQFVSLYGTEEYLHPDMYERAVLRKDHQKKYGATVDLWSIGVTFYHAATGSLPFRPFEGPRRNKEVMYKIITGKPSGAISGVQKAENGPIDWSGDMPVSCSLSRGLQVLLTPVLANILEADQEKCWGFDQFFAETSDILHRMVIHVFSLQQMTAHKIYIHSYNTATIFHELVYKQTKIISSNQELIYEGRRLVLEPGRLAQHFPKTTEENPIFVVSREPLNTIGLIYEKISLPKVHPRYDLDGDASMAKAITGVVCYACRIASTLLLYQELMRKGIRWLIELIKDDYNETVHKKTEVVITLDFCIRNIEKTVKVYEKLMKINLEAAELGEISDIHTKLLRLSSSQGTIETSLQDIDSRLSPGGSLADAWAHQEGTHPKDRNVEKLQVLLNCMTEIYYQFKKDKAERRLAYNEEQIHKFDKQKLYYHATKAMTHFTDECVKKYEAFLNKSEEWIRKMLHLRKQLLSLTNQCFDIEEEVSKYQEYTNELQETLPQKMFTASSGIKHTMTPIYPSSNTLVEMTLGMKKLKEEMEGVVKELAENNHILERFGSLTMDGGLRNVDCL

[18] = biological target: Mitogen-activated protein kinase 8 (Homo sapiens) (UniProt P45983); assay: Inhibition of recombinant JNK1 (unknown origin) assessed as residual activity at 1 uM relative to control
Chain of Mitogen-activated protein kinase 8 (Homo sapiens) (P45983 whole entry): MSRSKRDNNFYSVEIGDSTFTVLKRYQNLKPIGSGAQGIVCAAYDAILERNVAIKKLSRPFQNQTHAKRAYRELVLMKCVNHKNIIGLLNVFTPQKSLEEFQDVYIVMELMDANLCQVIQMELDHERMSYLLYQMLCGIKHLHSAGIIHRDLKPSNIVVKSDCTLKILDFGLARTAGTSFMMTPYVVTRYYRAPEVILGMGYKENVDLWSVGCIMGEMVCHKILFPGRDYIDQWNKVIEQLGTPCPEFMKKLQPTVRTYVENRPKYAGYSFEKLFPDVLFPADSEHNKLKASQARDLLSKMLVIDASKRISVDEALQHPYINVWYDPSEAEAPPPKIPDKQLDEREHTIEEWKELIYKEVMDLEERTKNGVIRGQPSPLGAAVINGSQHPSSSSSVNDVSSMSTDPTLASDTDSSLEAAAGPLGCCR

[19] = biological target: SRSF protein kinase 1 (Homo sapiens) (UniProt Q96SB4); assay: Inhibition of recombinant SRPK1 (unknown origin) assessed as residual activity at 1 uM relative to control
Chain of SRSF protein kinase 1 (Homo sapiens) (Q96SB4 whole entry): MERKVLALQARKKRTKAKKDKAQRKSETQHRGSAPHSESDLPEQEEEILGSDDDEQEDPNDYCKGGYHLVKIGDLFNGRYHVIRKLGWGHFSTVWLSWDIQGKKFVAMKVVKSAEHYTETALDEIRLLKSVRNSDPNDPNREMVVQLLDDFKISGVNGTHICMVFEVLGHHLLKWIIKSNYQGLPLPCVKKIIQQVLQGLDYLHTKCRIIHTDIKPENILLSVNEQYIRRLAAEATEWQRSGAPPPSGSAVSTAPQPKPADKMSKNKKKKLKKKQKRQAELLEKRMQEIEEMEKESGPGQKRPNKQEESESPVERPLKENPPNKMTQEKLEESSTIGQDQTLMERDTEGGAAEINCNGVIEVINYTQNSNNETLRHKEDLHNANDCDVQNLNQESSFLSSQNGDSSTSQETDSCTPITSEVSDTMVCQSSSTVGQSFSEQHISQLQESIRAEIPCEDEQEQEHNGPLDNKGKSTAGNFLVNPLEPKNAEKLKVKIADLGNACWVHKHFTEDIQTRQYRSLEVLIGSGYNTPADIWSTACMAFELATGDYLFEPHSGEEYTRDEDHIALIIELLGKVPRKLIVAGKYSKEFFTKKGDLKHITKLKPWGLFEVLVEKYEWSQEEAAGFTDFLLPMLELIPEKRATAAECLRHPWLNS

Homo sapiens = organism: Homo sapiens; assay: Inhibition of recombinant PKA (unknown origin) assessed as residual activity at 1 uM relative to control
[20] = biological target: Tyrosine-protein kinase BTK (Homo sapiens) (UniProt Q06187); assay: Inhibition of recombinant BTK (unknown origin) assessed as residual activity at 1 uM relative to control
[21] = biological target: Glycogen synthase kinase-3 beta (Homo sapiens) (UniProt P49841); assay: Inhibition of recombinant GSK3beta (unknown origin) assessed as residual activity at 1 uM relative to control
Chain of Glycogen synthase kinase-3 beta (Homo sapiens) (P49841 whole entry, looked up): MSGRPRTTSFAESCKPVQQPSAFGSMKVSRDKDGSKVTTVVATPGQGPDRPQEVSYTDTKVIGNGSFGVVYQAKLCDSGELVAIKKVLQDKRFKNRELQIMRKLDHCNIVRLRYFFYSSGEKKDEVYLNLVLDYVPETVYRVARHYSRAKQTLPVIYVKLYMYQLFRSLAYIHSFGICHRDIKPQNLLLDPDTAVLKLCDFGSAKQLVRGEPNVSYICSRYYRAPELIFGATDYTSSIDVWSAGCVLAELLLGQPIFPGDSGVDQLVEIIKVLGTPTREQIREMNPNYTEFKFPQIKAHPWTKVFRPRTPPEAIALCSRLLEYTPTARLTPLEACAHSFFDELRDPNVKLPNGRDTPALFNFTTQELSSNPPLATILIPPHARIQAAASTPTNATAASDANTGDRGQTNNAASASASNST

[22] = biological target: Ribosomal protein S6 kinase beta-1 (Homo sapiens) (UniProt P23443); assay: Inhibition of recombinant S6K1 (unknown origin) assessed as residual activity at 1 uM relative to control
[23] = biological target: Receptor tyrosine-protein kinase erbB-4 (Homo sapiens) (UniProt Q15303); assay: Inhibition of recombinant HER4 (unknown origin) assessed as residual activity at 1 uM relative to control
[24] = biological target: 3-phosphoinositide-dependent protein kinase 1 (Homo sapiens) (UniProt O15530); assay: Inhibition of recombinant PDK1 (unknown origin) assessed as residual activity at 1 uM relative to control
[25] = biological target: Tyrosine-protein kinase Lck (Homo sapiens) (UniProt P06239); assay: Inhibition of recombinant LCK (unknown origin) assessed as residual activity at 1 uM relative to control
[26] = biological target: Rho-associated protein kinase 2 (Homo sapiens) (UniProt O75116); assay: Inhibition of recombinant ROCK2 (unknown origin) assessed as residual activity at 1 uM relative to control
[27] = biological target: Insulin-like growth factor 1 receptor (Homo sapiens) (UniProt P08069); assay: Inhibition of recombinant IGF1R (unknown origin) assessed as residual activity at 1 uM relative to control
Chain of Insulin-like growth factor 1 receptor (Homo sapiens) (P08069 31-736 limits assumed): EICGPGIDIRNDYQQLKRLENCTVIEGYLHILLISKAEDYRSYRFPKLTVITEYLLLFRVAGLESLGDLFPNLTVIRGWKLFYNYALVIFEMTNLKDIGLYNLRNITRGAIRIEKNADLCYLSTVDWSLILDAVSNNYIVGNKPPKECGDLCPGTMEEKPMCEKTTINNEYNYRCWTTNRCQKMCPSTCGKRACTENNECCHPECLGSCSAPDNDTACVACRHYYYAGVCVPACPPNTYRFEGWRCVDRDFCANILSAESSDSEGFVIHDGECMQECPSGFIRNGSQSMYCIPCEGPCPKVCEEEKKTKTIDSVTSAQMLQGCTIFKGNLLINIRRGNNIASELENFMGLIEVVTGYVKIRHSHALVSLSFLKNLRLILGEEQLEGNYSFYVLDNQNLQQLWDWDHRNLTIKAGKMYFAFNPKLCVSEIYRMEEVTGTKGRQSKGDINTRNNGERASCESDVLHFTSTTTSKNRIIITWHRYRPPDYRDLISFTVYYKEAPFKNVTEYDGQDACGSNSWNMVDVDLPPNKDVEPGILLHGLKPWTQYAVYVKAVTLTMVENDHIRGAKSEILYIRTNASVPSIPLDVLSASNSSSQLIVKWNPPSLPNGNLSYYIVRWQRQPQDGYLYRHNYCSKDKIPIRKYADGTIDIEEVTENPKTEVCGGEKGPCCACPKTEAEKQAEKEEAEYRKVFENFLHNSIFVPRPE
Chain of Insulin-like growth factor 1 receptor (Homo sapiens) (P08069 741-1367 limits assumed): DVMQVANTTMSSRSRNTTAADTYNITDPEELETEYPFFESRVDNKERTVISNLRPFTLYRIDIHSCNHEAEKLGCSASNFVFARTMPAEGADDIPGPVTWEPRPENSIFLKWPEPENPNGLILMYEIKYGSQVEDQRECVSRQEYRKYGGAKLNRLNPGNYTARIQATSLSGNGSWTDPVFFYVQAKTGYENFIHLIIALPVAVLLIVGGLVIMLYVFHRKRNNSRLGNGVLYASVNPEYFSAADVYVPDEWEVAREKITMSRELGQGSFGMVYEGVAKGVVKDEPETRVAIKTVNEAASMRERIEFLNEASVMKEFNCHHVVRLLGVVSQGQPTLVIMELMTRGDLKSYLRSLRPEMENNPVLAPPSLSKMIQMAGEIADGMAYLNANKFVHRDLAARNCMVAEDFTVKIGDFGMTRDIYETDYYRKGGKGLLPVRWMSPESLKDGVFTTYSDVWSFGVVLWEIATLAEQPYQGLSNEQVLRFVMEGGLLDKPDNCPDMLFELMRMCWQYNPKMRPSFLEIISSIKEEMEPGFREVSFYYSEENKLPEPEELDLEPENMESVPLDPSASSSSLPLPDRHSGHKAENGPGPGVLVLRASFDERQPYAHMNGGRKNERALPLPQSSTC

[28] = biological target: Interleukin-1 receptor-associated kinase 4 (Homo sapiens) (UniProt Q9NWZ3); assay: Inhibition of recombinant IRAK4 (unknown origin) assessed as residual activity at 1 uM relative to control
[29] = biological target: RAC-alpha serine/threonine-protein kinase (Homo sapiens) (UniProt P31749); assay: Inhibition of recombinant PKBalpha (unknown origin) assessed as residual activity at 1 uM relative to control
MCF7 [30] = assay: Cell cycle arrest in BrdU pulse-labelled human MCF7 cells assessed as accumulation at late S phase at 8 to 250 nM after 24 hrs by propidium iodide staining based flow cytometry; type: functional

Chain of Cyclin-dependent kinase 1 (P06493 whole entry): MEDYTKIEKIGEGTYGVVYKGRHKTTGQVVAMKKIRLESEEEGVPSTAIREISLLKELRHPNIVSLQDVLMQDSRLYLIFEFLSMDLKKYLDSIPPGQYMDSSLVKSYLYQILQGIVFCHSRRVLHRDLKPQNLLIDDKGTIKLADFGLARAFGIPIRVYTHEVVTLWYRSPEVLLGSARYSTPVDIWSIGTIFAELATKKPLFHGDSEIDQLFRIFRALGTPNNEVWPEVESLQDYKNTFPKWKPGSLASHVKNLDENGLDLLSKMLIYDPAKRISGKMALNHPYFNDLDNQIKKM

CC(O)CNc1nc(NCc2ccc(-c3ccccn3)cc2)c2[nH]nc(C(C)C)c2n1 (stereo not drawn)
IC50 [1]: 777 nM | Activity (MCF7 [2]): Active | Activity [3]: 49% | Activity [4]: 60% | Activity [5]: 77% | Activity [6]: 77% | Activity [7]: 79% | IC50 (K562): 57 nM | Activity [8]: Active | Activity (HCT-116 [9]): Dose-dependent effect | Activity (HCT-116 [10]): Dose-dependent effect | Activity (G-361): Active | Activity [11]: 82% | Activity [12]: 85% | Activity [13]: 88% | Activity [14]: 89% | Activity [15]: 90% | Activity [16]: 92% | Activity [17]: 92% | Activity [18]: 93% | Activity [19]: 95% | Activity (Homo sapiens): 96% | Activity [20]: > 100% | Activity [21]: > 100% | Activity [22]: > 100% | Activity [23]: > 100% | Activity [24]: > 100% | Activity [25]: > 100% | Activity [26]: > 100% | Activity [27]: > 100% | Activity [28]: > 100% | Activity [29]: > 100% | Activity (MCF7 [30]): Active
